Experimental data published in ChEMBL document CHEMBL4024768, “Discovery and Optimization of Thiazolidinyl and Pyrrolidinyl Derivatives as Inhaled PDE4 Inhibitors for Respiratory Diseases” (J Med Chem, 2017).

Columns and labels:
[1] = Inhibition of PDE4 in human PBMC assessed as reduction in LPS-induced TNFalpha release after 18 hrs by quantitative ELISA
[2] = Drug level in human hepatocytes treated with 3, 5 -Dichloro-4-( (S)-2-(3 -(cyclopropylmethoxy)-4-(difluoromethoxy)phenyl)-2-(((S)-1-((3- (dimethylcarbamoyl)-phenyl)sulfonyl)pyrrolidine-2-carbonyl)oxy)ethyl)pyridine 1-Oxide at 10 uM after 60 mins by LC-MS/MS analysis; assay type: ADME, cell-based, Hepatocyte; conditions: 1 h
Outline: (§1)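 Pooled mixed-sex cryopreserved human hepatocytes (1 million cells/mL) in Leibovitz L-15 at 37 °C, compound at 10 μM in duplicate. Sampled at 0 and 60 min. Protein-free supernatant evaporated under nitrogen, reconstituted in mobile phase and analysed by LC−MS/MS. Cell-free medium incubation for 60 min as control.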

[3] = Drug level in human hepatocytes treated with 3, 5-Dichloro-4-((S)-2-(3-(cyclopropylmethoxy)-4-(difluoromethoxy)phenyl)-2-((S)-3-(3-(dimethylcarbamoyl)-phenylsulfonyl)thiazolidine-2-carbonyloxy)ethyl)pyridine 1-Oxide at 10 uM after 60 mins by LC-MS/MS analysis; assay type: ADME, cell-based, Hepatocyte; conditions: 1 h; outline: as §1
[4] = Inhibition of PDE4 in human U937 cell lysates assessed as residual cAMP after 2.5 mins by LANCE assay

Row | SMILES | IC50 [1] [nM] | Drug metabolism [2] | Drug metabolism [3] | IC50 [4] [nM]
1 | [O-][n+]1cc(Cl)c(C[C@H](O)c2ccc(OC(F)F)c(OCC3CC3)c2)c(Cl)c1 | 480 | Metabolite_Detected | Metabolite_Detected | –
2 | CN(C)C(=O)c1cccc(S(=O)(=O)N2CCS[C@H]2C(=O)O[C@@H](Cc2c(Cl)c[n+]([O-])cc2Cl)c2ccc(OC(F)F)c(O)c2)c1 (relative stereo) | 1.95 | – | Metabolite_Detected | 0.183 to 1.95
3 | CN(C)C(=O)c1cccc(S(=O)(=O)N2CCC[C@H]2C(=O)O)c1 | > 1000 | Metabolite_Detected | – | –
